# Measurements gathered from unrelated publications.
# Compare with care: the assays were run in different laboratories.
# Observed: cell growth or viability
SMILES,cell line,test,conditions,quantity,result
O=C(O)CCCc1ccc(N(CCCl)CCCl)cc1,OVCAR-3,CCK-8,48 h,IC50,29.4 µM
CC(C)C[C@H](NC(=O)OCc1ccccc1)C(=O)N[C@@H](CC(C)C)C(=O)N[C@@H](CC(C)C)C(=O)C(=O)Nc1cccc2ncccc12,RPMI-8226,MTS,72 h,IC50,0.134 µM
C[C@H]1CN(c2ccncc2NC(=O)c2ccc(F)c(-c3c(F)cccc3F)n2)C[C@@H](N)[C@@H]1O,RPMI-8226,thymidine uptake,,GI50,0.156 µM
CCCCC/C=C\C/C=C\C/C=C\C/C=C\CCCC(=O)NCCO,ReNcell VM,imaging,24 h,IC50,~11.4 µM
COc1cc2c3c(n(CCCNCCO)c(=O)c2cc1OC)-c1cc2c(cc1C3=O)OCO2,OVCAR-3,,,GI50,0.5 µM
CC(C)C[C@H](NC(=O)OCc1ccccc1)C(=O)N[C@@H](Cc1ccccc1)C(=O)N[C@@H](CC(C)C)C(=O)C(=O)Nc1ccccc1,RPMI-8226,MTS,72 h,IC50,0.843 µM
Cc1cc(N(CCOS(C)(=O)=O)CCOS(C)(=O)=O)ccc1C=O,ACHN,,,IC50,0.263 mg/L
CCOP(=S)(OCC)Oc1nc(Cl)c(Cl)cc1Cl,ReNcell VM,imaging,24 h,IC50,~11.6 µM
